According to article PMC2441798 (Nucleic Acids Research, 2008):
Blank lines part the entries; values can stand above or below the molecule they belong to. Peptide text beside a SMILES is read from it.

Tests used:
PlcR = molecular target: T1, PlcR (Bacillus thuringiensis, UniProt Q45782); assay: Steady-state fluorescence anisotropy binding titrations
T1 sequence (Q45782 1-285): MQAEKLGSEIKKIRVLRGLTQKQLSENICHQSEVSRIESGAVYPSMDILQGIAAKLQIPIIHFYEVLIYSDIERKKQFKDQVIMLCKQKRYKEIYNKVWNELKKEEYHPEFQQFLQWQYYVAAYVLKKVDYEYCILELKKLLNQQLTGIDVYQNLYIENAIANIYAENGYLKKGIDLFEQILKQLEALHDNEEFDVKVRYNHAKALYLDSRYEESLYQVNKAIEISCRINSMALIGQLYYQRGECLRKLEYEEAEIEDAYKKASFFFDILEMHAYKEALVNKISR

PlcRIV = assay: plcA'-lacZ β-galactosidase assay in 407; assay type: cell-based, Bacillus thuringiensis; settings: 2 µM peptide, 1 h
Method in brief: (§1)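 Reporter strain 407 (plcA′Z ΔplcR–papR), carrying plcR on plasmid pHT304 under its own promoter, grown in LB without antibiotics at 37°C with vigorous shaking to stationary-phase onset T0 (OD600 3 ± 0.3). Cultures split into 12 ml fractions. Cognate synthetic PapR penta- or heptapeptide added at 2 µM final, then 1 h incubation. 2 ml pelleted for β-galactosidase assay. Each assay run at least three times.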

PlcRII = assay: plcA'-lacZ β-galactosidase assay in 407; assay type: cell-based, Bacillus thuringiensis; settings: 2 µM peptide, 1 h
Method in brief: as §1

PlcRI'III = assay: plcA'-lacZ β-galactosidase assay, chimeric PlcRI'III; assay type: cell-based, Bacillus thuringiensis; settings: 2 µM heptapeptide, 1 h, PlcRI'III chimera
Method in brief: (§2)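 Reporter strain Bacillus 407 (plcA′Z ΔplcR–papR), which carries a plcA promoter–lacZ fusion, was complemented with pHT304-based plasmids carrying modified plcR genes under their own promoter. Cultures were grown in LB without antibiotics at 37°C with vigorous shaking to stationary-phase onset (OD600 3 ± 0.3), then split into 12 ml fractions. Synthetic peptide was added to 2 µM final for 1 h. β-galactosidase was assayed on 2 ml pellets, with at least three repeats.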

PlcRIII = assay: plcA'-lacZ β-galactosidase assay in 407; assay type: cell-based, Bacillus thuringiensis; settings: 2 µM peptide, 1 h
Method in brief: as §1

PlcRI'II = assay: plcA'-lacZ β-galactosidase assay, chimeric PlcRI'II; assay type: cell-based, Bacillus thuringiensis; settings: 2 µM heptapeptide, 1 h, PlcRI'II chimera
Method in brief: as §2

PlcRA278K = assay: plcA'-lacZ β-galactosidase assay, PlcRA278K mutant; assay type: cell-based, Bacillus thuringiensis; settings: 2 µM heptapeptide, 1 h; similar to PlcRI'II response
Method in brief: as §2

Molecule: CC(C)C[C@H](NC(=O)[C@H](CC(=O)O)NC(=O)[C@H](C)N)C(=O)N1CCC[C@H]1C(=O)N[C@@H](Cc1ccccc1)C(=O)N[C@@H](CCC(=O)O)C(=O)N[C@@H](Cc1ccccc1)C(=O)O [ADLPFEF] (H-ADLPFEF-OH)
- Kd (PlcR): 25 µM

Molecule: NELPFEF
- activation of PlcRI'III (in words) (PlcRI'III): partly restores

Molecule: NEVPFEF
- activation of plcA'lacZ expression (in words) (PlcRIII): activated
- activation of PlcRI'III (in words) (PlcRI'III): not activated

Molecule: SDMPFEF
- activation of plcA'lacZ expression (in words) (PlcRII): activated
- activation greater than that of wild-type PlcRI by PapRI (PlcRI'II): about 2 fold
- activation less than that of PlcRII by PapRII (PlcRI'II): 2 fold
- activation of PlcRA278K (in words) (PlcRA278K): activated

Results, then the molecule that gave them:

- Kd (PlcR): 41 µM
Molecule: CC(C)C[C@H](N)C(=O)N1CCC[C@H]1C(=O)N[C@@H](Cc1ccccc1)C(=O)N[C@@H](CCC(=O)O)C(=O)N[C@@H](Cc1ccccc1)C(=O)O [LPFEF] (H-LPFEF-OH)

- activation of plcA'lacZ expression (in words) (PlcRIV): activated
Molecule: LPFEH

- activation of plcA'lacZ expression (in words) (PlcRII): activated
Molecule: MPFEF

- activation of plcA'lacZ expression (in words) (PlcRIV): activated
Molecule: SDLPFEH

- activation of plcA'lacZ expression (in words) (PlcRIII): activated
Molecule: VPFEF
